From ChEMBL document CHEMBL1152615, “Cytosporones, coumarins, and an alkaloid from the endophytic fungus Pestalotiopsis sp. isolated from the Chinese mangrove plant Rhizophoramucronata” (Bioorg Med Chem, 2009)
The source made the active and inactive calls.

Columns and labels:
Assay type in all cases: functional, cell-based
L5178Y = assay: Cytotoxicity against mouse L5178Y cells
Method in brief: (§1)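 MTT assay. Cells kept in RPMI-1640 with Na-carbonate (pH 7.2) plus 10% FCS, at 37 °C under humidified 5% CO2/95% air. Seeded at 1500 cells/mL and exposed for 72 h to compounds in DMSO at several concentrations, with an initial test concentration of 10 µg/mL. MTT added for 3 h, then DMSO for 1 h to lyse cells; absorbance read at 595 nm. Negative control was medium with 0.1% EGMME/DMSO.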

PC-12 = assay: Cytotoxicity against rat PC12 cells; method in brief: as §1
HeLa = assay: Cytotoxicity against human HeLa cells; method in brief: as §1

Measured: Activity

COc1cc(O)cc2cc(CO)c(=O)oc12
inactive: all assays above

COc1cc(OC)c2oc(=O)c(CC(O)CO)cc2c1 (centres undefined)
inactive: all assays above

COC(=O)Cc1cc(O)cc(O)c1C(=O)CCCCCC(C)O (centres undefined)
inactive: all assays above

CCOC(=O)Cc1cc(O)cc(O)c1C(=O)CCCCCC(C)O (centres undefined)
inactive: all assays above

COc1cc(O)c2oc(=O)c(CC(O)CO)cc2c1 (centres undefined)
inactive: all assays above

CCCCCCCC(=O)c1c(O)cc(O)cc1CC(=O)OC
inactive: all assays above

CC(=O)OC(C)CCCCCC1OC(=O)Cc2cc(O)cc(O)c21 (centres undefined)
inactive: all assays above

COc1cc(OC)c2oc(=O)c(CC(C)O)cc2c1 (centres undefined)
inactive: all assays above

CC(O)CCCCCC1OC(=O)Cc2cc(O)cc(O)c21 (centres undefined)
inactive: all assays above

COc1cc(OC)c2oc(=O)c(C(O)C(C)O)cc2c1 (centres undefined)
inactive: all assays above

CC(=O)OCCCCCCCC1OC(=O)Cc2cc(O)cc(O)c21 (centres undefined)
inactive: all assays above

CCCCCCCC1OC(=O)Cc2cc(O)cc(O)c21 (centres undefined)
inactive: all assays above

COc1cc(OC)c2oc(=O)c(CO)cc2c1
inactive: all assays above
